Experimental data published in PMC8240349 (Journal of Traditional and Complementary Medicine, 2021).
Like-named read-outs stand apart in the source and are kept apart here. Marks after values point to notes of the source that are not given here.

Experiments:
[1] = cited from earlier work
[2] = type: in vivo, human; conditions: for AUC0-t / AUC0-∞ / CL/F / MRT / Vz/F / t1/2z / tmax / λ / Cmax: median (range)
Outline: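 Healthy Thai adults took oral 1,000 mg AL extract capsules with 200 ml water, either once (group 1) or daily for 21 days (group 2), with 20 active recipients per group. Plasma atractylodin was measured by reversed-phase C18 HPLC (UV 340 nm, acetonitrile:water 70:30, 25 °C; LOQ 2.5 ng/ml). Cmax was read from observed data. t1/2z came from log-linear regression of at least the last three points. MRT was AUMC0-∞/AUC0-∞.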

[3] = type: in vivo, human; conditions: for AUC0-∞ / CL/F / Cmax / K01 / Vz/F / k10 / t1/2a / t1/2z / tlag / tmax / K10: median (range)
[4] = rats, cited from earlier work
CCA = conditions: cited from earlier work; for IC50, anti-CCA activity: bioassay-guided activity
[5] = group 1, single 1,000 mg AL, all
[6] = group 1, single 1,000 mg AL, female
[7] = group 1, single 1,000 mg AL, male
[8] = group 2, daily 1,000 mg AL, day 1, all
[9] = group 2, daily 1,000 mg AL, day 1, female
[10] = group 2, daily 1,000 mg AL, day 1, male
[11] = group 2, daily 1,000 mg AL, day 21, all
[12] = group 2, daily 1,000 mg AL, day 21, female
[13] = group 2, daily 1,000 mg AL, day 21, male
[14] = intravenous 2 mg/kg body weight atractylodin
[15] = oral 30 g/kg body weight A. rhizoma
[16] = oral 40 g/kg body weight crude A. rhizoma
[17] = oral 40 g/kg body weight processed A. rhizoma

## C/C=C/C#CC#C/C=C/c1ccco1 [atractylodin]
[1]
  water solubility: low water solubility
[2]; all participants, both groups
  plasma atractylodin after 6 h: undetectable
[2]; both groups, model-independent analysis
  observed Cmax, range: 7.1 to 152.7 ng/mL
[2]; [5]
  AUC0-t: 118.27 (72.47–169.90) ng.h/ml
  AUC0-∞: 123.70 (75.13–176.96) ng.h/ml
  CL/F: 6.68 (4.46–13.70) l/kg/h
  MRT: 2.42 (1.74–3.11) h
  Vz/F: 11.45 (7.06–20.17) l/kg
  t1/2z: 1.13 (0.78–1.48) h
  tmax: 1 (0.75–1.5) h
  λ: 0.62 (0.47–0.89) /h
[2]; [6]
  AUC0-t: 122.67 (72.47–192.85) ng.h/ml
  AUC0-∞: 128.13 (75.13–199.88) ng.h/ml
  CL/F: 6.87 (4.48–13.70) l/kg/h
  Cmax: 58.65 (42.50–96.80) ng/ml
  MRT: 2.21 (1.70–3.74) h
  Vz/F: 12.11 (6.62–20.17) l/kg
  t1/2z: 1.18 (0.72–2.19) h
  tmax: 1.0 (0.75–1.0) h
  λ: 0.71 (0.37–0.92) /h
[2]; [7]
  AUC0-t: 142.14 (83.48–199.75) ng.h/ml
  AUC0-∞: 146.88 (86.09–226.53) ng.h/ml
  CL/F: 6.29 (2.80–8.92) l/kg/h
  Cmax: 59.20 (41.80.50–99.30) ng/ml
  MRT: 2.42 (1.71–2.94) h
  Vz/F: 11.49 (8.35–56.42) ^a l/kg
  t1/2z: 1.23 (0.13–2.77) h
  tmax: 1.0 (0.75–2.0) h
  λ: 0.85 (0.29–1.10) /h
[2]; group 1, single 1,000 mg AL, 10 participants
  participants with atractylodin detected at 0.25 h: 50%
[2]; [8]
  AUC0-t: 93.06 (12.13–276.28) ng.h/ml
  AUC0-∞: 112.2 (20.11–306.76) ng.h/ml
  CL/F: 7.33 (2.87–33.43) l/kg/h
  Cmax: 47.10 (7.10–129.90) ng/ml
  MRT: 2.60 (1.58–5.17) h
  Vz/F: 12.75 (4.44–61.56) l/kg
  t1/2z: 1.16 (0.63–3.75) h
  tmax: 1.0 (0.5–2.0) h
  λ: 0.60 (0.19–1.11) /h
[2]; [9]
  AUC0-t: 99.67 (42.88–276.28) ng.h/ml
  AUC0-∞: 139.56 (70.21–248.22) ng.h/ml
  CL/F: 6.43 (2.87–15.00) l/kg/h
  Cmax: 54.35 (16.10–129.90) ng/ml
  MRT: 2.66 (1.70–3.99) h
  Vz/F: 11.97 (4.44–37.88) l/kg
  t1/2z: 1.36 (0.85–1.75) h
  λ: 0.52 (0.40–0.82) /h
[2]; [10]
  AUC0-t: 82.88 (12.13–181.08) ng.h/ml
  AUC0-∞: 92.40 (20.11–210.23) ng.h/ml
  CL/F: 8.38 (3.77–33.43) l/kg/h
  Cmax: 41.90 (7.10–67.20) ng/ml
  MRT: 2.47 (1.58–5.17) h
  Vz/F: 13.96 (6.73–61.56) l/kg
  t1/2z: 1.09 (0.63–3.75) h
  tmax: 1.0 (1.0–2.0) h
  λ: 0.64 (0.19–1.11) /h
[2]; group 2, daily 1,000 mg AL, day 1, 17 participants
  participants with atractylodin detected at 0.5 h: 85%
[2]; [11]
  AUC0-t: 106.67 (40.42–259.81) ng.h/ml
  AUC0-∞: 117.75 (48.73-269-21) ng.h/ml
  CL/F: 6.80 (2.95–14.82) l/kg/h
  Cmax: 46.95 (20.10–152.70) ng/ml
  MRT: 2.64 (1.58–4.54) h
  Vz/F: 12.85 (3.58–31.55) l/kg
  t1/2z: 1.14 (0.80–2.17) h
  tmax: 1.0 (0.5–2.0) h
  λ: 0.61 (0.32–0.87) /h
[2]; [12]
  AUC0-t: 118.05 (42.97–212.09) ng.h/ml
  AUC0-∞: 145.54 (67.49–232.33) ng.h/ml
  CL/F: 5.93 (3.79–11.38) l/kg/h
  Cmax: 52.55 (20.10–152.70) ng/ml
  MRT: 2.61 (1.58–4.54) h
  Vz/F: 12.12 (5.11–31.55) l/kg
  t1/2z: 1.28 (0.80–2.17) h
  tmax: 1.0 (0.5–2.0) h
  λ: 0.54 (0.32–0.87) /h
[2]; [13]
  AUC0-t: 75.38 (40.42–259.81) ng.h/ml
  AUC0-∞: 91.67 (48.73-269-21) ng.h/ml
  CL/F: 7.90 (2.95–14.82) l/kg/h
  Cmax: 44.0 (22.0–107.0) ng/ml
  MRT: 2.64 (1.95–3.08) h
  Vz/F: 13.79 (3.58–22.13) l/kg
  t1/2z: 1.08 (0.84–1.65) h
  tmax: 1.0 (1.0–2.0) h
  λ: 0.64 (0.42–0.82) /h
[2]; group 2, daily 1,000 mg AL, day 21, 19 participants
  participants with atractylodin detected at 0.5 h: 95%
[2]; group 2, daily 1,000 mg AL, range
  plasma atractylodin level at 4 h: 2.5 to 18.2 ng/mL
[2]; human plasma, multiple oral dosing for 21 days
  accumulation after multiple oral dosing: no accumulation
[2]; most participants
  time by which atractylodin was cleared in plasma: ≤ 4 h
[3]; [5]
  AUC0-∞: 105.07 (65.93–168.90) ng.h/ml
  CL/F: 7.28 (4.78–15.62) l/kg/h
  Cmax: 29.1 (17.1–42.51) ng/ml
  K01: 0.68 (0.43–1.00) /h
  Vz/F: 10.18 (6.85–19.53) L/kg
  k10: 0.71 (0.44–1.71) /h
  t1/2a: 0.97 (0.41–1.58) h
  t1/2z: 0.88 (0.37–1.74) h
  tlag: 0.13 (0.0–0.5) h
  tmax: 1.41 (0.94–2.3) h
[3]; [6]
  AUC0-∞: 108.19 (65.93–186.59) ng.h/ml
  CL/F: 8.06 (4.80–15.62) l/kg/h
  Cmax: 31.04 (19.29–49.21) ng/ml
  K01: 0.75 (0.59–1.48) /h
  K10: 0.76 (0.59–1.16) /h
  Vz/F: 11.81 (5.65–19.53) l/kg
  t1/2a: 0.92 (0.47–1.19) h
  t1/2z: 0.92 (0.47–1.19) h
  tlag: 0.0 (0.0–0.25) h
  tmax: 1.33 (0.89–1.70) h
[3]; [7]
  AUC0-∞: 118.85 (74.25–189.98) ng.h/ml
  CL/F: 6.35 (3.34–10.33) l/kg/h
  Cmax: 31.05 (17.86–51.36) ng/ml
  K01: 0.68 (0.44–0.95) /h
  K10: 0.67 (0.43–0.96) /h
  Vz/F: 8.41 (5.14–18.70) l/kg
  t1/2a: 1.02 (0.73–1.58) h
  t1/2z: 1.02 (0.73–1.57) h
  tlag: 0.25 (0–0.5) h
  tmax: 1.48 (1.05–2.29) h
[3]; [8]
  AUC0-∞: 103.7 (16.5–315.4) ng.h/ml
  CL/F: 8.11 (2.73–40.75) l/kg/h
  Cmax: 32.11 (4.9–117.8) ng/ml
  K01: 0.83 (0.43–22.67) /h
  Vz/F: 12.74 (2.687–47.03) L/kg
  k10: 0.71 (0.43–1.25) /h
  t1/2a: 0.84 (0.03–1.63) h
  t1/2z: 0.84 (0.03–1.63) h
  tlag: 0 (0–0.5) h
  tmax: 1.18 (0.17–2.34) h
[3]; [9]
  AUC0-∞: 130.62 (52.04–315.40) ng.h/ml
  CL/F: 6.50 (2.73–14.76) l/kg/h
  Cmax: 42.26 (8.41–117.80) ng/ml
  K01: 0.96 (0.43–22.67) /h
  K10: 0.63 (0.43–1.19) /h
  Vz/F: 10.09 (2.68–33.56) l/kg
  t1/2a: 0.73 (0.03–1.63) h
  t1/2z: 0.73 (0.03–1.63) h
  tmax: 1.11 (0.17–2.34) h
[3]; [10]
  AUC0-∞: 91.88 (16.5–109.93) ^b ng.h/ml
  CL/F: 8.75 (5.8–40.75) l/kg/h
  Cmax: 23.77 (4.97–49.75) ^a ng/ml
  K01: 0.78 (0.57–1.89) /h
  K10: 0.72 (0.24–1.25) /h
  Vz/F: 15.52 (6.43–47.03) l/kg
  t1/2a: 0.89 (0.37–1.21) h
  t1/2z: 0.89 (0.37–1.21) h
  tlag: 0.0 (0.0–0.5) h
  tmax: 1.25 (0.81–1.73) h
[3]; [11]
  AUC0-∞: 123.18 (49.22–419.61) ng.h/ml
  CL/F: 7.10 (1.83–14.67) l/kg/h
  Cmax: 31.84 (9.38–97.64) ng/ml
  K01: 0.74 (0.10–1.92) /h
  Vz/F: 9.66 (0.47–26.32) L/kg
  k10: 0.73 (0.11–15.31) /h
  t1/2a: 0.94 (0.36–6.61) h
  t1/2z: 0.94 (0.05–6.49) h
  tlag: 0 (0–0.5) h
  tmax: 1.32 (0.24–9.44) h
[3]; [12]
  AUC0-∞: 144.4 (69.1–420.3) ng.h/ml
  CL/F: 5.91 (1.83–11.11) l/kg/h
  Cmax: 39.49 (11.40–91.24) ng/ml
  K01: 0.72 (0.11–1.92) /h
  K10: 0.74 (0.11–15.31) /h
  Vz/F: 8.18 (0.47–25.06) l/kg
  t1/2a: 0.97 (0.36–6.61) h
  t1/2z: 0.94 (0.05–6.49) h
  tlag: 0 (0–0.5) h
  tmax: 1.36 (0.24–9.45) h
[3]; [13]
  AUC0-∞: 87.18 (49.22–292.77) ^c ng.h/ml
  CL/F: 8.16 (2.70–14.67) ^d l/kg/h
  Cmax: 26.03 (9.39–97.64) ng/ml
  K01: 0.83 (0.52–1.57) /h
  K10: 0.71 (0.42–0.99) /h
  Vz/F: 13.32 (3.05–26.32) l/kg
  t1/2a: 0.84 (0.44–1.34) h
  t1/2z: 0.99 (0.70–1.67) h
  tlag: 0 (0.0–0.0) h
  tmax: 1.24 (1.0–1.94) h
[3]; in vivo
  Cmax by model-dependent analysis compared with model-independent analysis: 60–70%
[4]; [14]
  central volume of distribution (Vc): 31.7 L/kg
  t1/2: 3.3 h
  total clearance (CL): 110 mL/min/kg
[4]; [15]
  mean maximum plasma concentration (Cmax): 1,930 ng/ml
  terminal elimination half-life (t1/2): 8 h
  time to Cmax (tmax): 2.25 h
[4]; [16]
  CL/F: 111 mL/min/kg
  mean Cmax: 625 ng/mL
  mean residence time (MRT): 4.8 h
  t1/2z: 2.38 h
  time of Cmax: 2.2 h
[4]; [17]
  CL/F: 42.7 mL/min/kg
  MRT: 7.06 h
  mean Cmax: 2,299 ng/ml
  t1/2z: 5.13 h
  tmax: 0.33 h
CCA
  IC50, anti-CCA activity: 20 to 25 µg/mL

## C=C1CCC[C@]2(C)CC[C@@H](C(C)(C)O)C[C@@H]12 [β-eudesmol]
CCA
  IC50, anti-CCA activity: 20 to 25 µg/mL

## CC1=CCC[C@H](C)[C@@]12CC[C@@H](C(C)(C)O)C2 [hinesol]
CCA
  activity (anti-CCA): weak activity
